Results from paper PMC9078286 (RSC Advances, 2018).

Type: in vivo, Sprague-Dawley rats
Settings: for T max / half-life: Normal rats, oral Gandi capsule 80 mg kg^-1, plasma, n = 6, mean ± SD; for concentration at 2 h / half-life: male, Sprague-Dawley, rat, plasma, po; for concentration at 2 h: 80 mg kg^-1 Gandi capsule; for half-life: 80 mg/kg, T 1/2 z
Method in brief: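 Diabetes was induced by a single ip STZ dose of 45 mg kg−1 in citrate buffer (0.1 mol L−1, pH 4.5), with blood glucose >16.7 mmol L−1 after 1 week; rats were dosed on day 10. Rats were fasted 12 h, then given capsule contents in 0.3% CMC-Na orally; n = 6/group. Plasma was sampled 0–48 h, precipitated with IS in methanol and analysed by positive-ion LC-MS/MS; results are mean ± SD, compared by t-test.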

| SMILES | T max [h] | concentration at 2 h [ng/mL] | half-life [h] | Time after oral administration in which the compound can be detected in plasma (oral Gandi capsule, rat plasma, quick elimination phase) [h] |
| --- | --- | --- | --- | --- |
| O=C(O)[C@H]1O[C@@H](Oc2cc3oc(-c4ccccc4)cc(=O)c3c(O)c2O)[C@H](O)[C@@H](O)[C@@H]1O [Baicalin, baicalin] | 1.50 ± 1.40 | 723 | 9.45 ± 2.87 |  |
| COC(=O)C1=CO[C@@H](O[C@@H]2O[C@H](CO)[C@@H](O)[C@H](O)[C@H]2O)[C@@H]2[C@@H](C)[C@@H](O)C[C@H]12 [Loganin, loganin] | 1.25 ± 0.35 | 42.6 | 0.46 ± 0.38 | ≤ 2.5 |
| COc1c(O)cc(O)c2c(=O)cc(-c3ccccc3)oc12 [Wogonin, wogonin] |  | 54.9 | 1.52 ± 0.25 |  |
